The test system of series [1] is Mus musculus. Put plainly: Antagonistic activity against amphetamine-induced Hypermobility in mice, by administering perorally at a dose of 100 mg/kg. Format: functional. To be noted: route oral. Put shortly:
(§1)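 Male mice in groups of five, fasted overnight, given oral drug in arabic gum suspension (10 mL/kg) 1 or 5 h ahead. Amphetamine 4 mg/kg ip given 30 min after drug. Ten minutes later locomotion is recorded for 15 min in a photocell actophotometer. ED50 is 50% reduction versus control hypermotility, by probit analysis. Parenthetical entries give the maximal dose and percent activity.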

Series [2] is described as follows: Lethal dose in mice (LD50) following i.p. dosing. The format is toxicity, organism-based. To be noted: mouse, in vivo, ip. Put shortly:
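Acute toxicity tested in mice by the intraperitoneal route. LD50 is the dose killing 50% of treated mice, computed by Finney probit analysis; values are approximate.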

Series [3] deals with Mus musculus. Description: Inhibition of spontaneous motor activity in mice, by administering perorally at a dose of 100 mg/kg. Format: functional. To be noted: route oral. Put shortly:
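Mice fasted overnight, then dosed orally with compound (weighed as base) suspended in arabic gum, 10 mL/kg, with vehicle controls; 1 h pretreatment for screening tests, 1 or 5 h for others. Groups of five; locomotor activity counted 10 min in photocell activity cage, at least two groups per dose. ED50 = dose giving 50% inhibition versus controls, by probit analysis.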

The subject of series [4] is Rattus norvegicus. Put plainly: Antagonistic activity against apomorphine-induced stereotypy in rats, by administering perorally at a dose of 100 mg/kg. Format: functional. The note with it: route oral. Put shortly: (§2)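 Male rats fasted overnight and given oral doses in arabic gum suspension (10 mL/kg) 1 h, or 1 and 5 h, before challenge. Apomorphine 3 mg/kg iv, with stereotypy observed 20 min later. ED50 is the dose inhibiting stereotypy in 50% of rats, per Janssen's method. Parenthetical entries give the maximal dose and percent activity.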

For series [5], the system named is Rattus norvegicus. Description: Activity to evoke catalepsy in rats, by administering perorally at a dose of 100 mg/kg. Format: functional. To be noted: route oral, read-out: Inhibition. Put shortly: (§3)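 Rats fasted overnight and given oral doses in arabic gum suspension (10 mL/kg), 1 h before screening or 1 and 5 h before profile testing. Forelegs placed on a horizontal bar 7 cm high, three times at 5-min intervals. Immobility of at least 15 s counts as catalepsy. ED50 is the dose giving catalepsy in 50% of rats, by probit analysis. Parenthetical entries give the maximal dose and percent activity.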

Series [6] relates to Mus musculus. Put plainly: Inhibition of spontaneous motor activity in mice, by administering perorally. The format is functional. To be noted: po. Put shortly:
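Mice in groups of five were dosed orally with gum arabic suspensions at 10 mL/kg after an overnight fast, with a vehicle control group. Locomotion was counted for 10 min in a photocell activity cage, in at least two groups per dose. ED50, by probit analysis, is the dose giving 50% inhibition against controls.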

In series [7] the test system is Mus musculus. Put plainly: Inhibition of amphetamine-induced hypermobility in mice following p.o. administration. Format: functional. To be noted: po. Put shortly:
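Compounds were given orally to male mice (gum arabic suspension, 10 mL/kg, fasted) in groups of five. Amphetamine 4 mg/kg ip followed 30 min later. After another 10 min, motility was recorded for 15 min with a photocell actophotometer. ED50, by probit analysis, is the dose giving 50% reduction against controls.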

The test system of series [8] is Rattus norvegicus. Put plainly: Activity to evoke catalepsy in rats, by administering perorally at a dose of 200 mg/kg. Format: functional. To be noted: route oral. Put shortly: as §3
Series [9] deals with Rattus norvegicus. Description: Antagonistic activity against apomorphine-induced stereotypy in rats, by administering perorally. The note with it: po. The format is functional. Put shortly: as §2
Series [10] relates to Rattus norvegicus. Put plainly: Antagonistic activity against apomorphine-induced stereotypy in rats, by administering perorally at a dose of 150 mg/kg. To be noted: route oral. Format: functional. Put shortly:
as §2

Series [11] relates to Rattus norvegicus. Put plainly: Activity to evoke catalepsy in rats, by administering perorally at a dose of 150 mg/kg. The format is functional. To be noted: route oral. Put shortly:
as §3

Series [12] relates to Rattus norvegicus. Put plainly: Antagonistic activity against apomorphine-induced stereotypy in rats, by administering perorally at a dose of 50 mg/kg. Format: functional. The note with it: route oral. Put shortly: as §2
In series [13] the test system is Rattus norvegicus. Description: Activity to evoke catalepsy in rats, by administering perorally at a dose of 50 mg/kg. The format is functional. To be noted: route oral. Put shortly: as §3
In series [14] the test system is Rattus norvegicus. Description: Activity to evoke catalepsy in rats, by administering perorally. Format: functional. The note with it: po. Put shortly: as §3
Series [15] concerns Rattus norvegicus. Description: Activity to evoke catalepsy in rats, by administering perorally at a dose of 70 mg/kg. Format: functional. To be noted: route oral. Put shortly: as §3
The test system of series [16] is Mus musculus. Description: Antagonistic activity against amphetamine-induced Hypermobility in mice, by administering perorally at a dose of 10 mg/kg. Format: functional. To be noted: route oral. Put shortly:
as §1

Series [17] concerns Rattus norvegicus. Description: Antagonistic activity against apomorphine-induced stereotypy in rats, by administering perorally at a dose of 40 mg/kg. The format is functional. The note with it: route oral. Put shortly:
as §2

In series [18] the test system is Rattus norvegicus. Put plainly: Activity to evoke catalepsy in rats, by administering perorally at a dose of 40 mg/kg. Format: functional. The note with it: route oral. Put shortly:
as §3

As usually defined, the inhibition in vivo is the share of the control response that was lost under treatment. The term LD50 denotes the dose at which mortality reaches 50%. Higher therefore signals lower toxicity. With `Oc1nc(-c2ccc(F)cc2)c(CCN2CCN(c3cc(Cl)c(Cl)c(Cl)c3)CC2)o1`, the inhibition in vivo at 100 mg/kg in the series with Mus musculus [1], in the series on Mus musculus [3] and in the series on Rattus norvegicus [4] was 0% each time. Also, the 50% lethal dose (LD50) in [2] was more than 1000 mg/kg. Also, the percent of rats showing catalepsy at 100 mg/kg in the series on Rattus norvegicus [5] was found to be 0%.
By ED50 is commonly meant the dose at which the effect has come halfway, by size or by number of responders. A low value points to an effect at a small dose. `Oc1nc(-c2ccc(F)cc2)c(CCN2CCN(c3ccc(Cl)cc3)CC2)o1` showed an ED50 in the series with Mus musculus [6] of 200 mg/kg. The inhibition in vivo at 100 mg/kg with Mus musculus [1] and in the series with Rattus norvegicus [4] was 0% each time. The 50% lethal dose (LD50) in series [2] was more than 1000 mg/kg. Further, the percent of rats showing catalepsy at 100 mg/kg in the series on Rattus norvegicus [5] was 0%.
`Oc1nc(-c2ccc(F)cc2)c(CCN2CCN(c3ccccc3Cl)CC2)o1`: the 50% effective dose (ED50) in the series on Mus musculus [7] was determined as 15 mg/kg; in the series on Mus musculus [6], 14.2 mg/kg. This compound also displayed an LD50 in series [2] of more than 1000 mg/kg. Also, testing at 100 mg/kg in the series on Rattus norvegicus [4] gave an inhibition in vivo of 0%. The percent of rats showing catalepsy at 100 mg/kg with Rattus norvegicus [5] was 30%.
`COc1ccc(N2CCN(CCc3oc(O)nc3-c3ccc(F)cc3)CC2)cc1`: the inhibition in vivo at 100 mg/kg amounted to 0% in the series with Mus musculus [1], 33% in the series on Mus musculus [3] and 0% in the series on Rattus norvegicus [4]. Further, the median lethal dose (LD50) in [2] is more than 1000 mg/kg. The percent of rats showing catalepsy at 100 mg/kg in the series with Rattus norvegicus [5] amounted to 0%.
As for `O=c1oc(CCN2CCN(c3ccccc3)CC2)c(-c2ccc(F)cc2)n1Cc1ccccc1`, the median effective dose (ED50) in the series with Mus musculus [6] was 51 mg/kg; in the series on Rattus norvegicus [9], 200 mg/kg. This compound returned an inhibition in vivo at 100 mg/kg with Mus musculus [1] of 40%. Moreover, the 50% lethal dose (LD50) in [2] was determined as 1000 mg/kg. In the series with Rattus norvegicus [8], this compound showed an inhibition in vivo at 200 mg/kg of 0%.
As to `CCCCn1c(-c2ccc(F)cc2)c(CCN2CCN(c3ccccc3)CC2)oc1=O`, the median effective dose (ED50) with Mus musculus [7] amounted to 15.4 mg/kg; with Mus musculus [6] it was 16 mg/kg. Further, the LD50 in series [2] came to 750 mg/kg. Moreover, the inhibition in vivo at 150 mg/kg turned out to be 40% in the series on Rattus norvegicus [10] and 0% with Rattus norvegicus [11].
For the compound `Cc1cccc(N2CCN(CCc3oc(O)nc3-c3ccc(F)cc3)CC2)c1`, the ED50 in the series with Mus musculus [7] is 7.3 mg/kg; in the series on Mus musculus [6] it was 13.4 mg/kg. The LD50 in [2] was more than 1000 mg/kg. Besides, the inhibition in vivo at 50 mg/kg with Rattus norvegicus [12] and in the series with Rattus norvegicus [13] was 0% in each case.
In the case of `Oc1nc(-c2ccc(F)cc2)c(CCN2CCN(c3cccc(Cl)c3)CC2)o1`, the values for the 50% effective dose (ED50) with Mus musculus [7], in the series with Mus musculus [6] and with Rattus norvegicus [9] were 54.1 mg/kg, 58.5 mg/kg and 80 mg/kg, respectively. The LD50 in series [2] was more than 1000 mg/kg. Further, the percent of rats showing catalepsy at 100 mg/kg in the series with Rattus norvegicus [5] came to 0%.
Consider `Oc1nc(-c2ccc(F)cc2)c(CCN2CCN(c3ccccc3)CC2)o1`, for which the 50% effective dose (ED50) with Mus musculus [7] worked out at 5.4 mg/kg; with Mus musculus [6] it was 3.6 mg/kg; in the series on Rattus norvegicus [14], 87 mg/kg; in the series with Rattus norvegicus [9], 47.5 mg/kg. The same compound displayed a 50% lethal dose (LD50) in series [2] of more than 2000 mg/kg.
For `Cc1ccc(-c2nc(O)oc2CCN2CCN(c3ccccc3)CC2)cc1`, the values for the ED50 in the series with Mus musculus [7] and in the series with Mus musculus [6] were 2 mg/kg and 6.4 mg/kg, respectively. Also, in series [2], the 50% lethal dose (LD50) was 400 mg/kg. Besides, at 100 mg/kg the inhibition in vivo with Rattus norvegicus [4] was 0%. Further, in the series with Rattus norvegicus [5], the percent of rats showing catalepsy at 100 mg/kg is 0%.
For the compound `CCN(CC)CCn1c(-c2ccc(F)cc2)c(CCN2CCN(c3ccccc3)CC2)oc1=O`, the median effective dose (ED50) was determined as 60 mg/kg in the series on Mus musculus [6] and 35 mg/kg with Rattus norvegicus [9]. Moreover, the LD50 in series [2] amounted to 350 mg/kg. The compound further came in with an inhibition in vivo at 70 mg/kg in the series with Rattus norvegicus [15] of 0%.
Compound `Oc1nc(-c2ccc(F)cc2)c(CCCN2CCN(c3ccccc3)CC2)o1` yielded an ED50 with Mus musculus [6] of 8 mg/kg. This compound came in with an inhibition in vivo at 10 mg/kg in the series on Mus musculus [16] of 69%. Further, the 50% lethal dose (LD50) in series [2] was 170 mg/kg. In addition, the inhibition in vivo at 40 mg/kg in the series with Rattus norvegicus [17] and in the series on Rattus norvegicus [18] was 0% throughout.
On to `CNC(=O)n1c(-c2ccc(F)cc2)c(CCN2CCN(c3ccccc3)CC2)oc1=O`, for which the figures for the ED50 in the series with Mus musculus [7] and in the series on Mus musculus [6] were 9.9 mg/kg and 16.5 mg/kg, respectively. The compound further registered a 50% lethal dose (LD50) in [2] of 750 mg/kg. Besides, the percent of rats showing catalepsy at 100 mg/kg in the series with Rattus norvegicus [5] amounted to 0%.

These data come from ChEMBL document CHEMBL1124344, “5-Piperazinylalkyl-2(3H)-oxazolones with neuroleptic activity” (J Med Chem, 1989).
